Converted amounts (≈) assume the structure as drawn.
Key:
Assay type in all cases: functional
Staphylococcus aureus [1] = assay: Antibacterial activity against standard Staphylococcus aureus after 20 hrs by agar dilution method
Procedure, shortened: (§1)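 Agar dilution MIC. The inoculum came from a seed culture in Sensitivity test broth. A 5 µl portion of a cell suspension of about 10^6 CFU/ml was inoculated onto Sensitivity disk agar supplemented with 5% horse blood. Plates were incubated at 37 °C for 20 h, then MIC was read.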

Haemophilus influenzae [2] = assay: Antibacterial activity against standard Haemophilus influenzae after 20 hrs by agar dilution method
Procedure, shortened: (§2)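 MIC by agar dilution. Strains grown on blood agar plates for seed culture. About 5 µl of a suspension of roughly 10^6 CFU/ml spotted onto Sensitivity disk agar with 5% horse blood. Plates incubated at 37 °C for 20 h, then MIC read.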

Staphylococcus aureus [3] = assay: Antibacterial activity against ermC-inducible resistant Staphylococcus aureus after 20 hrs by agar dilution method; procedure, shortened: as §1
Moraxella catarrhalis = assay: Antibacterial activity against standard Moraxella catarrhalis after 20 hrs by agar dilution method; procedure, shortened: as §2
Staphylococcus aureus [4] = assay: Antibacterial activity against ermB-inducible resistant Staphylococcus aureus after 20 hrs by agar dilution method; procedure, shortened: as §1
Streptococcus pneumoniae [5] = assay: Antibacterial activity against mefE efflux-resistant Streptococcus pneumoniae after 20 hrs by agar dilution method
Procedure, shortened: (§3)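 Agar dilution MIC. Streptococcal strains were pre-cultured on blood agar plates. A 5 µl portion of a cell suspension of about 10^6 CFU/ml was inoculated onto Sensitivity disk agar supplemented with 5% horse blood. Plates were incubated at 37 °C for 20 h, then MIC was read.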

Streptococcus pneumoniae [6] = assay: Antibacterial activity against ermB-inducible resistant Streptococcus pneumoniae after 20 hrs by agar dilution method; procedure, shortened: as §3
Staphylococcus aureus [7] = assay: Antibacterial activity against ermA-constitutive resistant Staphylococcus aureus after 20 hrs by agar dilution method; procedure, shortened: as §1
Streptococcus pyogenes [8] = assay: Antibacterial activity against mefE efflux-resistant Streptococcus pyogenes after 20 hrs by agar dilution method; procedure, shortened: as §3
Haemophilus influenzae [9] = assay: Antibacterial activity against susceptible Haemophilus influenzae after 20 hrs by agar dilution method; procedure, shortened: as §2
Staphylococcus aureus [10] = assay: Antibacterial activity against susceptible Staphylococcus aureus after 20 hrs by agar dilution method; procedure, shortened: as §1
Streptococcus pyogenes [11] = assay: Antibacterial activity against ermB-constitutive resistant Streptococcus pyogenes after 20 hrs by agar dilution method; procedure, shortened: as §3
Streptococcus pneumoniae [12] = assay: Antibacterial activity against ermB-constitutive resistant Streptococcus pneumoniae after 20 hrs by agar dilution method; procedure, shortened: as §3
Streptococcus pneumoniae [13] = assay: Antibacterial activity against susceptible Streptococcus pneumoniae after 20 hrs by agar dilution method; procedure, shortened: as §2

Row | SMILES | MIC (Staphylococcus aureus [1]) [µg/mL] | MIC (Haemophilus influenzae [2]) [µg/mL] | MIC (Staphylococcus aureus [3]) [µg/mL] | MIC (Moraxella catarrhalis) [µg/mL] | MIC (Staphylococcus aureus [4]) [µg/mL] | MIC (Streptococcus pneumoniae [5]) [µg/mL] | MIC (Streptococcus pneumoniae [6]) [µg/mL] | MIC (Staphylococcus aureus [7]) [µg/mL] | MIC (Streptococcus pyogenes [8]) [µg/mL] | MIC (Haemophilus influenzae [9]) [µg/mL] | MIC (Staphylococcus aureus [10]) [µg/mL] | MIC (Streptococcus pyogenes [11]) [µg/mL] | MIC (Streptococcus pneumoniae [12]) [µg/mL] | MIC (Streptococcus pneumoniae [13]) [µg/mL]
1 | CCC(=O)O[C@@H]1CC(=O)O[C@H](C)C[C@H](O)[C@H](N(C)CCCCc2ccccc2)/C=C/[C@H](OC(C)=O)[C@H](C)C[C@H](CC=O)[C@H](O[C@@H]2O[C@H](C)[C@@H](O[C@H]3C[C@@](C)(O)[C@@H](OC(=O)CC)[C@H](C)O3)[C@H](N(C)C)[C@H]2O)[C@H]1OC | 0.39 (≈ 0.377 µM) | 3.13 (≈ 3.02 µM) | 0.78 (≈ 0.753 µM) | 0.78 (≈ 0.753 µM) | 1.56 (≈ 1.51 µM) | 0.2 (≈ 0.193 µM) | 12.5 (≈ 12.1 µM) | > 100 | 0.2 (≈ 0.193 µM) | 25 (≈ 24.1 µM) | 0.39 (≈ 0.377 µM) | 100 (≈ 96.6 µM) | > 100 | 0.05 (≈ 0.0483 µM)
2 | CCC(=O)O[C@@H]1CC(=O)O[C@H](C)C[C@H](O)[C@H](N(C)CCCc2ccncc2)/C=C/[C@H](OC(C)=O)[C@H](C)C[C@H](CC=O)[C@H](O[C@@H]2O[C@H](C)[C@@H](O)[C@H](N(C)C)[C@H]2O)[C@H]1OC | 0.78 (≈ 0.949 µM) | 0.39 (≈ 0.474 µM) | 1.56 (≈ 1.9 µM) | 0.1 (≈ 0.122 µM) | 1.56 (≈ 1.9 µM) | 1.56 (≈ 1.9 µM) | > 100 | > 100 | 6.25 (≈ 7.6 µM) | 3.13 (≈ 3.81 µM) | 1.56 (≈ 1.9 µM) | > 100 | > 100 | 0.39 (≈ 0.474 µM)
3 | CCC(=O)O[C@@H]1CC(=O)O[C@H](C)C[C@@H]2OC(=O)N[C@@H]2/C=C/[C@H](OC(C)=O)[C@H](C)C[C@H](CC=O)[C@H](O[C@@H]2O[C@H](C)[C@@H](O[C@H]3C[C@@](C)(O)[C@@H](OC(=O)CC)[C@H](C)O3)[C@H](N(C)C)[C@H]2O)[C@H]1OC | 0.39 (≈ 0.426 µM) | 0.78 (≈ 0.852 µM) | 0.78 (≈ 0.852 µM) | 0.39 (≈ 0.426 µM) | 0.39 (≈ 0.426 µM) | 0.2 (≈ 0.219 µM) | > 100 | > 100 | 0.2 (≈ 0.219 µM) | 6.25 (≈ 6.83 µM) | 0.39 (≈ 0.426 µM) | > 100 | > 100 | 0.2 (≈ 0.219 µM)
4 | CCC(=O)O[C@@H]1CC(=O)O[C@H](C)C[C@H](O)[C@H](N(C)CCCc2ccccc2)/C=C/[C@H](OC(C)=O)[C@H](C)C[C@H](CC=O)[C@H](O[C@@H]2O[C@H](C)[C@@H](O[C@H]3C[C@@](C)(O)[C@@H](OC(=O)CC)[C@H](C)O3)[C@H](N(C)C)[C@H]2O)[C@H]1OC | 0.2 (≈ 0.196 µM) | 1.56 (≈ 1.53 µM) | 0.2 (≈ 0.196 µM) | 0.39 (≈ 0.382 µM) | 0.2 (≈ 0.196 µM) | 0.1 (≈ 0.0979 µM) | 12.5 (≈ 12.2 µM) | > 100 | 0.1 (≈ 0.0979 µM) | 25 (≈ 24.5 µM) | 0.2 (≈ 0.196 µM) | 100 (≈ 97.9 µM) | > 100 | 0.05 (≈ 0.049 µM)
5 | CCC(=O)O[C@@H]1CC(=O)O[C@H](C)C[C@@H]2OC(=O)N(CCCCc3ccccc3)[C@@H]2/C=C/[C@H](OC(C)=O)[C@H](C)C[C@H](CC=O)[C@H](O[C@@H]2O[C@H](C)[C@@H](O[C@H]3C[C@@](C)(O)[C@@H](OC(=O)CC)[C@H](C)O3)[C@H](N(C)C)[C@H]2O)[C@H]1OC | 0.78 (≈ 0.745 µM) | 6.25 (≈ 5.97 µM) | 0.78 (≈ 0.745 µM) | 3.13 (≈ 2.99 µM) | 0.39 (≈ 0.372 µM) | 0.2 (≈ 0.191 µM) | 100 (≈ 95.5 µM) | > 100 | 0.39 (≈ 0.372 µM) | > 100 | 0.39 (≈ 0.372 µM) | > 100 | > 100 | 0.2 (≈ 0.191 µM)
6 | CCC(=O)O[C@@H]1CC(=O)O[C@H](C)C/C=C/C=C/[C@H](OC(C)=O)[C@H](C)C[C@H](CC=O)[C@H](O[C@@H]2O[C@H](C)[C@@H](O[C@H]3C[C@@](C)(O)[C@@H](OC(=O)CC)[C@H](C)O3)[C@H](N(C)C)[C@H]2O)[C@H]1OC | 0.39 (≈ 0.456 µM) | 3.13 (≈ 3.66 µM) | 0.78 (≈ 0.911 µM) | 0.78 (≈ 0.911 µM) | 0.39 (≈ 0.456 µM) | 0.2 (≈ 0.234 µM) | 100 (≈ 117 µM) | > 100 | 0.39 (≈ 0.456 µM) | 25 (≈ 29.2 µM) | 0.39 (≈ 0.456 µM) | > 100 | > 100 | 0.2 (≈ 0.234 µM)
